In ChEMBL document CHEMBL2346541, “Synthesis and evaluation of quinazoline derivatives as phosphodiesterase 7 inhibitors” (Bioorg Med Chem, 2013):

Biological target: Phosphodiesterase 7 (Homo sapiens, UniProt Q13946+Q9NP56)
Assay: Inhibition of PDE7 catalytic domain (unknown origin) using [3H]-cAMP as substrate after 1 hr by scintillation proximity assay
Assay type: protein assay
Method in brief: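 Test compounds were dissolved in DMSO (10 mM stock) and run as a dilution series. It was stirred 1 h at room temperature, stopped with PDE SPA beads, settled 20 min and counted. Assays were run in triplicate, and IC50 was calculated.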

IC50 | Structure (SMILES)
11 µM | Cc1nc(SCc2ccc(-c3ccccc3-c3nn[nH]n3)cc2)c2ccccc2n1
44 µM | CC(C)c1nc(SCc2ccc(-c3ccccc3C(=O)O)cc2)c2ccccc2n1
0.85 µM | CC(C)c1nc(SCc2ccc(-c3cccc(C(=O)O)c3)cc2)c2ccccc2n1
0.93 µM | CC(C)c1nc(SCc2ccc(-c3ccc(C(=O)O)cc3)cc2)c2ccccc2n1
12 µM | Clc1ccc(-c2nc(SCc3ccc(-c4ccccc4-c4nnn[nH]4)cc3)c3ccccc3n2)cc1
> 100 µM | Brc1cc(Br)c2c(SCc3ccc(-c4cccc(-c5nnn[nH]5)c4)cc3)nc(CCc3ccccc3)nc2c1
3.6 µM | COc1cc2c(SCc3ccc(-c4ccccc4-c4nnn[nH]4)cc3)nc(CCc3ccccc3)nc2c(OC)c1OC
> 100 µM | N#Cc1ccccc1-c1ccc(CSc2ncnc3ccccc23)cc1
> 100 µM | Cc1nc(SCc2ccc(-c3ccccc3C#N)cc2)c2ccccc2n1
> 100 µM | N#Cc1ccccc1-c1ccc(CSc2nc(C(Cl)(Cl)Cl)nc3ccccc23)cc1
> 100 µM | CC(C)c1nc(SCc2ccc(-c3ccccc3C#N)cc2)c2ccccc2n1
ND(Insoluble) | N#Cc1ccccc1-c1ccc(CSc2nc(SCc3ccccc3)nc3ccccc23)cc1
> 100 µM | N#Cc1ccccc1-c1ccc(CSc2nc(SCc3ccc(F)cc3)nc3ccccc23)cc1
> 100 µM | N#Cc1ccccc1-c1ccc(CSc2nc(SCc3ccc([N+](=O)[O-])cc3)nc3ccccc23)cc1
> 100 µM | COC(=O)c1ccccc1-c1ccc(CSc2nc(C(C)C)nc3ccccc23)cc1
> 100 µM | COC(=O)c1cccc(-c2ccc(CSc3nc(C(C)C)nc4ccccc34)cc2)c1
33 µM | COC(=O)c1ccc(-c2ccc(CSc3nc(C(C)C)nc4ccccc34)cc2)cc1
7.1 µM | c1ccc(CSc2nc(SCc3ccc(-c4ccccc4-c4nnn[nH]4)cc3)c3ccccc3n2)cc1
6.8 µM | Fc1ccc(CSc2nc(SCc3ccc(-c4ccccc4-c4nnn[nH]4)cc3)c3ccccc3n2)cc1
4.9 µM | O=[N+]([O-])c1ccc(CSc2nc(SCc3ccc(-c4ccccc4-c4nnn[nH]4)cc3)c3ccccc3n2)cc1
3.3 µM | COc1cccc(CSc2nc(SCc3ccc(-c4ccccc4-c4nnn[nH]4)cc3)c3ccccc3n2)c1
ND(Insoluble) | c1ccc(-c2nnn[nH]2)c(-c2ccc(CSc3nc(SCc4ccc(-c5ccccc5-c5nnn[nH]5)cc4)c4ccccc4n3)cc2)c1
8.2 µM | c1cc(-c2ccc(CSc3ncnc4ccccc34)cc2)cc(-c2nnn[nH]2)c1
7.2 µM | c1ccc2c(SCc3ccc(-c4ccc(-c5nnn[nH]5)cc4)cc3)ncnc2c1
2.5 µM | Cc1nc(SCc2ccc(-c3cccc(-c4nnn[nH]4)c3)cc2)c2ccccc2n1
8 µM | Cc1nc(SCc2ccc(-c3ccc(-c4nnn[nH]4)cc3)cc2)c2ccccc2n1
2.6 µM | ClC(Cl)(Cl)c1nc(SCc2ccc(-c3ccccc3-c3nnn[nH]3)cc2)c2ccccc2n1
0.89 µM | CC(C)c1nc(SCc2ccc(-c3cccc(-c4nnn[nH]4)c3)cc2)c2ccccc2n1
0.77 µM | CC(C)c1nc(SCc2ccc(-c3ccccc3-c3nn[nH]n3)cc2)c2ccccc2n1
